Source: ChEMBL document CHEMBL3112561, “Small molecule disruptors of the glucokinase-glucokinase regulatory protein interaction: 2. Leveraging structure-based drug design to identify analogues with improved pharmacokinetic profiles” (J Med Chem, 2014)
Active and inactive are the calls of the source. The rule behind the calls is not given here.

Legend:
Mus musculus [1] = assay: Antidiabetic activity in insulin-resistant db/db mouse assessed as reduction of fed blood glucose level at 50 mg/kg, po measured at 4 to 8 hrs; format: functional, organism-based; parameters: dose 50 mg/kg
In short: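 Fed db/db mice from 8–9 wk of age, acclimatized 1 wk; retro-orbital bleed at 8:00 AM, glucose by meter, randomized, only 300–500 mg/dL included. Oral gavage at 9:00 AM in 2% HPMC/1% Tween 80, pH 2.2 (MSA). Blood glucose at 4 and 8 h post-dose versus vehicle groups (n ≥ 7); ANCOVA.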

[2] = target: T1, Glucokinase regulatory protein (Homo sapiens, UniProt Q14397); assay: Inhibition of fluorescein-labeled human GK interaction with biotin-labeled human GKRP incubated for 20 mins prior to addition of fluorescein-labeled GK measured after 2 to 4 hrs by Alpha Screen assay
T1 sequence (Q14397 whole entry): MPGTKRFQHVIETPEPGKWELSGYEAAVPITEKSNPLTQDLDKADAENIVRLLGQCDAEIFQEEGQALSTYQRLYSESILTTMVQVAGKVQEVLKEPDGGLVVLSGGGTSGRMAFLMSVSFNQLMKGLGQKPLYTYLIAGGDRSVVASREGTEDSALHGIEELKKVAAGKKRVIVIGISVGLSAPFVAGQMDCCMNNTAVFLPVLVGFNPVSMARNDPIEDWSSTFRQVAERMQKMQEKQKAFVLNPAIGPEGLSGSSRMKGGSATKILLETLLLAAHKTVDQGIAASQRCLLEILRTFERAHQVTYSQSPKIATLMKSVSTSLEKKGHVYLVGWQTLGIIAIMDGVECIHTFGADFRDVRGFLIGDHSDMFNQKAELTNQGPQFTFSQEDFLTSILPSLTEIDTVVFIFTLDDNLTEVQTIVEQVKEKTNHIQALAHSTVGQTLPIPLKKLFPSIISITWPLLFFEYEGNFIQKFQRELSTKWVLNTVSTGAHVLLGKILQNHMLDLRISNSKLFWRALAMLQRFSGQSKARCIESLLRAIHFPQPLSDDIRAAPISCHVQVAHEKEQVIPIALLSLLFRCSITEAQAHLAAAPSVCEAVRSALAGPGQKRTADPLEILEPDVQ

[3] = Intrinsic clearance in rat liver microsomes at 1 uM after 30 mins in presence of NADPH; format: ADME; conditions: read-out: CLH
[4] = Intrinsic clearance in human liver microsomes at 1 uM after 30 mins in presence of NADPH; format: ADME; conditions: read-out: CLH
[5] = target: T2, Glucokinase regulatory protein (Mus musculus, UniProt Q91X44); assay: Induction of GK translocation from nucleus to cytoplasm of mouse hepatocytes preincubated for 20 mins followed by glucose challenge measured after 40 mins by Hoechst 33342 staining-based assay; format: cell-based, Hepatocyte
T2 sequence (Q91X44 whole entry): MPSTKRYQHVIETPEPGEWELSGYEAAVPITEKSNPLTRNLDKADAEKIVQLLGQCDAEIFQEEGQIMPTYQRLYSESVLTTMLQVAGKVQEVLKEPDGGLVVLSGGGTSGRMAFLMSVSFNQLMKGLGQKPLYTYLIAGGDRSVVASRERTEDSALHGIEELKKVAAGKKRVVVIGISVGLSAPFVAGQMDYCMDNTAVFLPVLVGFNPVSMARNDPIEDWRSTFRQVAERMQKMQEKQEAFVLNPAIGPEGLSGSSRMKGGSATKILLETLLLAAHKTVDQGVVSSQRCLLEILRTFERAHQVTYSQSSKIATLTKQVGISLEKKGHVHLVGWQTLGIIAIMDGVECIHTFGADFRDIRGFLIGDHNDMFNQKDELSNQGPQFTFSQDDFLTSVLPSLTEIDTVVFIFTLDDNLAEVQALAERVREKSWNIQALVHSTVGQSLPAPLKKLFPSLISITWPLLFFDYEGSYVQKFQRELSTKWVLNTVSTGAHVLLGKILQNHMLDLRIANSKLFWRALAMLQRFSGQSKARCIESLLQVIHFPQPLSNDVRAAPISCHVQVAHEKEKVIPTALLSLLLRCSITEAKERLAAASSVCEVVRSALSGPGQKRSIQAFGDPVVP

[6] = Volume of distribution at steady state in rat at 2 mg/kg, iv; format: ADME, organism-based; parameters: dose 2 mg/kg, route intravenous; conditions: in vivo, read-out: Vdss
In short: (§1)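 Intravenous PK at 2 mg/kg in 100% DMSO; steady-state volume of distribution derived from plasma profile.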

[7] = Mean residence time in rat at 10 mg/kg, po; format: ADME, organism-based; parameters: dose 10 mg/kg, route oral; conditions: in vivo
In short: (§2)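 Oral PK at 10 mg/kg in 1% Tween 80, 2% HPMC, 97% water, […]; mean residence time from plasma profile.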

[8] = Oral bioavailability in rat at 10 mg/kg; format: ADME, organism-based; conditions: in vivo
Liver microsome [9] = assay: Drug metabolism in rat liver microsomes assessed as oxidation of thiophene ring; format: ADME
Liver microsome [10] = assay: Drug metabolism in human liver microsomes assessed as cleavage of sufonamide; format: ADME
Liver microsome [11] = assay: Drug metabolism in human liver microsomes assessed as oxidation of thiophene ring; format: ADME
Liver microsome [12] = assay: Drug metabolism in rat liver microsomes assessed as cleavage of sufonamide; format: ADME
[13] = Clearance in rat at 2 mg/kg, iv; format: ADME, organism-based; parameters: dose 2 mg/kg, route intravenous; conditions: in vivo
Liver microsome [14] = assay: Drug metabolism in rat liver microsomes assessed as oxidative metabolite formation; format: ADME
Mus musculus [15] = assay: Antidiabetic activity in insulin-resistant db/db mouse assessed as reduction of fed blood glucose level at 30 mg/kg, po measured at 6 hrs relative to vehicle-treated control; format: functional; parameters: scale not given: the % may be the effect or the level left
Mus musculus [16] = assay: Antidiabetic activity in insulin-resistant db/db mouse assessed as reduction of fed blood glucose level at 100 mg/kg, po measured at 6 hrs relative to vehicle-treated control; format: functional; parameters: scale not given: the % may be the effect or the level left
[17] = Oral bioavailability in C57Bl6 mouse at 10 mg/kg; format: ADME, organism-based; conditions: in vivo
Mus musculus [18] = assay: Antidiabetic activity in insulin-resistant db/db mouse assessed as reduction of fed blood glucose level at 100 mg/kg, po measured at 8 hrs relative to vehicle-treated control; format: functional; parameters: scale not given: the % may be the effect or the level left
[19] = Mean residence time in C57Bl6 mouse at 10 mg/kg, po; format: ADME, organism-based; parameters: dose 10 mg/kg, route oral; conditions: in vivo; in short: as §2
Mus musculus [20] = assay: Unbound maximum concentration in C57Bl6 mouse at 10 mg/kg, po; format: ADME, organism-based; parameters: dose 10 mg/kg, route oral; conditions: in vivo
[21] = Volume of distribution at steady state in C57Bl6 mouse at 2 mg/kg, iv; format: ADME, organism-based; parameters: dose 2 mg/kg, route intravenous; conditions: in vivo, read-out: Vdss; in short: as §1

SMILES	IC50 [2] [nM]	microsomal CLint at 1 µM [3] [µL/min/mg]	microsomal CLint at 1 µM [4] [µL/min/mg]	EC50 [5] [nM]	further results
CS(=O)(=O)c1ccc([C@@H](CC2CCCC2)C(=O)Nc2nccs2)cc1					Activity (Mus musculus [1]): Active
C[C@](O)(c1ccc(N2CCN(S(=O)(=O)c3cccs3)C[C@@H]2CN2[C@@H]3COC[C@H]2[C@@H](O)C3)cc1)C(F)(F)F	56	112	131	> 12500	
C[C@@](O)(c1ccc(N2CCN(S(=O)(=O)c3cccs3)C[C@@H]2CN2[C@@H]3COC[C@H]2[C@@H](O)C3)cc1)C(F)(F)F	25	155	99	1670	
CC(O)(c1ccc(N2CCN(S(=O)(=O)c3cccs3)C[C@@H]2CN2[C@H]3COC[C@H]2[C@H](O)C3)cc1)C(F)(F)F (mixture of isomers)	44	321	302	1690	
CC#C[C@H]1CN(S(=O)(=O)c2ccc(N)nc2)CCN1c1ccc([C@](C)(O)C(F)(F)F)cc1					Vd [6]: 3.7 L/kg; MRT [7]: 2.9 h; bioavailability [8]: 57%
C[C@@](O)(c1ccc(N2CCN(S(=O)(=O)c3cccs3)C[C@@H]2CN2[C@H]3COC[C@@H]2[C@H](O)C3)cc1)C(F)(F)F	14	118	128	1190	Drug metabolism (Liver microsome [9]): Active; Drug metabolism (Liver microsome [10]): Active; Drug metabolism (Liver microsome [11]): Active; Drug metabolism (Liver microsome [12]): Active
Nc1ccccc1S(=O)(=O)N1CCN(c2ccc(C(O)(C(F)(F)F)C(F)(F)F)cc2)CC1		237		> 12500	
C[C@](O)(c1ccc(N2CCN(S(=O)(=O)c3cccs3)C[C@@H]2CN2[C@H]3COC[C@@H]2[C@H](O)C3)cc1)C(F)(F)F	16	114	135	4760	
CC(O)(c1ccc(N2CCN(S(=O)(=O)c3cccs3)C[C@@H]2CN2CC3(COC3)C2)cc1)C(F)(F)F (mixture of isomers)	524	120	83	> 12500	
Nc1ncc(S(=O)(=O)N2CCN(c3ccc(C(O)(C(F)(F)F)C(F)(F)F)cc3)CC2)cn1		< 14			
CC(O)(c1ccc(N2CCN(S(=O)(=O)c3cccs3)C[C@@H]2CN2CCC(F)(F)CC2)cc1)C(F)(F)F (mixture of isomers)	439	349	280	> 12500	
Nc1ccc(S(=O)(=O)N2CCN(c3ccc(C(O)(C(F)(F)F)C(F)(F)F)cc3)CC2)s1	252	128		> 12500	
CC(O)(c1ccc(N2CCN(S(=O)(=O)c3cccs3)C[C@@H]2CN2[C@H]3COC[C@H]2[C@@H](O)C3)cc1)C(F)(F)F (mixture of isomers)	26	141	125	1290	
CC#C[C@H]1CN(S(=O)(=O)c2ccc(N)nc2)CCN1c1ccc(C(O)(C(F)(F)F)C(F)(F)F)cc1					Activity (Mus musculus [15]): 47%; Activity (Mus musculus [16]): 60%; bioavailability [17]: 40%; Vd [6]: 3.6 L/kg; Activity (Mus musculus [18]): 56%; MRT [7]: 6.2 h; MRT [19]: 9.2 h; fCmax (Mus musculus [20]): 0.068 µM; Vd [21]: 1.1 L/kg; bioavailability [8]: 75%

Now from value to molecule, other results behind:

IC50 [2] [nM]	microsomal CLint at 1 µM [3] [µL/min/mg]	microsomal CLint at 1 µM [4] [µL/min/mg]	EC50 [5] [nM]	SMILES	further results
343	50	92	> 12500	CC(O)(c1ccc(N2CCN(S(=O)(=O)c3cccs3)C[C@@H]2CN2CCS(=O)(=O)CC2)cc1)C(F)(F)F (mixture of isomers)	
484	49		> 12500	Nc1ccc(S(=O)(=O)N2CCN(c3ccc(C(O)(C(F)(F)F)C(F)(F)F)cc3)CC2)cc1	
56	109	< 14	2930	CCC#CC1CN(S(=O)(=O)c2ccc(N)nc2)CCN1c1ccc(C(O)(C(F)(F)F)C(F)(F)F)cc1 (racemic)	
1010	94		> 12500	O=S(=O)(c1ccccc1)N1CCN(c2ccc(C(O)(C(F)(F)F)C(F)(F)F)cc2)CC1	
	150			O=S(=O)(c1cccs1)N1CCN(c2ccc(C(O)(C(F)(F)F)C(F)(F)F)cc2)CC1	
8630	27		> 12500	Nc1cc(S(=O)(=O)N2CCN(c3ccc(C(O)(C(F)(F)F)C(F)(F)F)cc3)CC2)ccn1	
2	> 399	320	239	CC(O)(c1ccc(N2CCN(S(=O)(=O)c3cccs3)C[C@@H]2CN2C3CCC2COC3)cc1)C(F)(F)F (mixture of isomers)	
645	59		> 12500	Nc1cccc(S(=O)(=O)N2CCN(c3ccc(C(O)(C(F)(F)F)C(F)(F)F)cc3)CC2)c1	
324	90		> 12500	Nc1csc(S(=O)(=O)N2CCN(c3ccc(C(O)(C(F)(F)F)C(F)(F)F)cc3)CC2)c1	
779	61	52	> 12500	Nc1ccc(S(=O)(=O)N2CCN(c3ccc(C(O)(C(F)(F)F)C(F)(F)F)cc3)C(C#CC3CC3)C2)cn1 (racemic)	
	< 14	< 14	> 12500	Nc1ccc(S(=O)(=O)N2CCN(c3ccc(C(O)(C(F)(F)F)C(F)(F)F)cc3)CC2)cn1	clearance [13]: 2 mL/min/kg; Vd [6]: 1.41 L/kg; MRT [7]: 8.4 h; Drug metabolism (Liver microsome [14]): Not Active; bioavailability [8]: 71%
7	> 399	451	820	C[C@H]1COCCN1C[C@H]1CN(S(=O)(=O)c2cccs2)CCN1c1ccc(C(C)(O)C(F)(F)F)cc1 (mixture of isomers)	
1430	90	< 14	> 12500	CC(C)(C)C#CC1CN(S(=O)(=O)c2ccc(N)nc2)CCN1c1ccc(C(O)(C(F)(F)F)C(F)(F)F)cc1 (racemic)	
90	93	132	> 12500	CC1CS(=O)(=O)CCN1C[C@H]1CN(S(=O)(=O)c2cccs2)CCN1c1ccc(C(C)(O)C(F)(F)F)cc1 (mixture of isomers)	
